ChEMBL document CHEMBL5357044, “Discovery of a dual-acting inhibitor of interleukin-1β and STATs for the treatment of inflammatory bowel disease” (RSC Med Chem, 2024)
The source made the active and inactive calls. No cut-off for these calls is given here.

What was measured:
[1] = biological target: NACHT, LRR and PYD domains-containing protein 3 (Mus musculus, UniProt Q8R4B8); experiment: Inhibition of NLRP3 inflammasome activation in mouse J774.A1 cells assessed as reduction in LPS-stimulated IL-1beta level pretreated for 1 hr followed by nigericin treatment for 1 hr by ELISA; assay type: cell-based
Sequence of NACHT, LRR and PYD domains-containing protein 3 (Q8R4B8 whole entry, the tested form may be a part): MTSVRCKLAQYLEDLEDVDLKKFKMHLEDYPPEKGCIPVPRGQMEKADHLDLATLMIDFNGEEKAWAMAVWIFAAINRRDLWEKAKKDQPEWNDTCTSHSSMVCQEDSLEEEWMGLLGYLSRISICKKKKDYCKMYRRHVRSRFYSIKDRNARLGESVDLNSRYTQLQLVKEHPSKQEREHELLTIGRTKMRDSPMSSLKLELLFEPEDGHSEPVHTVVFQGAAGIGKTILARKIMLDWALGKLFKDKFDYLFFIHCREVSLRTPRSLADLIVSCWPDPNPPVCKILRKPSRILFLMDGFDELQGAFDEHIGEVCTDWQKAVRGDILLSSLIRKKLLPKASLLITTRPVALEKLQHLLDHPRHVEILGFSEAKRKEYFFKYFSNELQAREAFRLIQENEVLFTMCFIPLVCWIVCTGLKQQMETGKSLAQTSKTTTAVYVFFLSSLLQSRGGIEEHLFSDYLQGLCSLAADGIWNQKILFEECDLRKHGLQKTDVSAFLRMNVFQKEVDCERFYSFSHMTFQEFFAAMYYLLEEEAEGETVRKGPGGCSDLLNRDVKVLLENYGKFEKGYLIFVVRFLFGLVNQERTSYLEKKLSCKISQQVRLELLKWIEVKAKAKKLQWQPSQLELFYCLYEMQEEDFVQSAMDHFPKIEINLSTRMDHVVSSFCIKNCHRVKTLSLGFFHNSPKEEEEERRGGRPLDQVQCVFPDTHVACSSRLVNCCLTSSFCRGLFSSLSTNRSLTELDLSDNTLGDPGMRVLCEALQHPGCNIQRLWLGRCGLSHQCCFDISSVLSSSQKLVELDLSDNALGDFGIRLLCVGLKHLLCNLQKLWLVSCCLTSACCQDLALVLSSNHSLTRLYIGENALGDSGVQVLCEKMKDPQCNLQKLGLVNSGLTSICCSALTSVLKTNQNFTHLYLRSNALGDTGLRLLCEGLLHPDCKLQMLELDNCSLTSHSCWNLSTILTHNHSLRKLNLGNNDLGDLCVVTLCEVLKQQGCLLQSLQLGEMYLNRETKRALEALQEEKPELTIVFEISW
In short: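 J774A.1 cells (DMEM, 10% FBS) primed with LPS 1 μg mL−1 for 5 h, compound 1 h, then nigericin 10 μM for 1 h. Supernatant IL-1β by ELISA; IC50 from three separate determinations.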

Mus musculus [2] = experiment: Anti-colitis activity against DSS-induced ulcerative colitis mouse model assessed as increase in body weight at 10 mg/kg/day, po treated for 9 days; assay type: functional, organism-based; conditions: time 9.0 day
In short: (§1)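 DSS colitis: 2.5% DSS in drinking water days 1–7, water days 8–9. Salicylazosulfapyridine given daily by intragastric gavage, 10 mg kg−1. Body weight and fecal blood recorded daily; colon length measured at sacrifice on day 9.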

Mus musculus [3] = experiment: Anti-colitis activity against DSS-induced ulcerative colitis mouse model assessed as increase in colon length at 10 mg/kg/day, po treated for 9 days; assay type: functional, organism-based; conditions: time 9.0 day; in short: as §1
Mus musculus [4] = experiment: Anti-colitis activity against DSS-induced ulcerative colitis mouse model assessed as decrease in hemafecia at 10 mg/kg/day, po treated for 9 days; assay type: functional, organism-based; conditions: time 9.0 day; in short: as §1
Colon [5] = experiment: Anti-colitis activity against DSS-induced ulcerative colitis mouse model assessed as decrease in infiltration of inflammatory cells in colon tissue at 10 mg/kg/day, po for 9 days by H and E staining based analysis; assay type: functional, organism-based; conditions: time 9.0 day
In short: (§2)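 H&E-stained colon sections (×20) scored for inflammatory cell infiltration, goblet cell depletion and crypt architecture. Samples were taken on day 9 from mice given 2.5% DSS water days 1–7 and daily intragastric SASP 10 mg kg−1.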

Colon [6] = experiment: Anti-colitis activity against DSS-induced ulcerative colitis mouse model assessed as increase in crypt architecture in colon tissue at 10 mg/kg/day, po for 9 days by H and E staining based analysis; assay type: functional, organism-based; conditions: time 9.0 day; in short: as §2
Colon [7] = experiment: Anti-colitis activity against DSS-induced ulcerative colitis mouse model assessed as increase in goblet cells in colon tissue at 10 mg/kg/day, po for 9 days by H and E staining based analysis; assay type: functional, organism-based; conditions: time 9.0 day; in short: as §2

| SMILES | IC50 [1] | also measured |
| --- | --- | --- |
| COc1ccc(C(=O)/C=C/c2cc(C)c(O)c(C)c2)cc1 | 14.4 µM |  |
| Cc1cc(/C=C/C(=O)c2ccc(C(=O)O)cc2)cc(C)c1O | > 50 µM |  |
| Cc1cc(/C=C/C(=O)c2ccc(C(=O)NCC(=O)O)cc2)cc(C)c1O | > 50 µM |  |
| CCN(CC)C(=S)Sc1ccc(C(=O)/C=C/c2cc(C)c(O)c(C)c2)cc1 | 27.1 µM |  |
| CCOC(=O)CSc1ccc(C(=O)/C=C/c2cc(C)c(O)c(C)c2)cc1 | 4.93 µM |  |
| CCN(CC)C(=O)CNC(=O)c1ccc(C(=O)/C=C/c2cc(C)c(O)c(C)c2)cc1 | 5.95 µM |  |
| Cc1cc(/C=C/C(=O)c2ccc3c(c2)COC32CNC2)cc(C)c1O | 5.21 µM |  |
| Cc1cc(/C=C/C(=O)c2ccc(C(=O)NCC(=O)Nc3ccccc3)cc2)cc(C)c1O | > 50 µM |  |
| O=C(O)c1cc(/N=N/c2ccc(S(=O)(=O)Nc3ccccn3)cc2)ccc1O |  | Activity (Mus musculus [2]): inactive; Activity (Mus musculus [3]): Active; Activity (Mus musculus [4]): inactive; Activity (Colon [5]): Active; Activity (Colon [6]): Active; Activity (Colon [7]): Active |
| Cc1cc(/C=C/C(=O)c2ccc(NC(=O)CCN(C)C)cc2)cc(C)c1O | 5.97 µM |  |
| Cc1cc(/C=C/C(=O)c2ccc(C(=O)NCC(=O)N(C)C)cc2)cc(C)c1O | 5.97 µM |  |
| CCOC(=O)c1ccc(C(=O)/C=C/c2cc(C)c(O)c(C)c2)cc1 | 8.36 µM |  |

Further lines, with some results ahead:

| IC50 [1] | SMILES | also measured |
| --- | --- | --- |
| 1.57 µM | CSc1ccc(C(=O)/C=C/c2cc(O)cc(O)c2)cc1 |  |
| 3.8 µM | CCN(CC)C(=S)SCCC(=O)Nc1ccc(C(=O)/C=C/c2cc(C)c(O)c(C)c2)cc1 |  |
| 3.96 µM | CCNC(=O)CNC(=O)c1ccc(C(=O)/C=C/c2cc(C)c(O)c(C)c2)cc1 |  |
| 3.67 µM | CSc1ccc(C(=O)/C=C/c2cc(C)c(O)c(C)c2)cc1 |  |
| 3.02 µM | CNC(=O)CNC(=O)c1ccc(C(=O)/C=C/c2cc(C)c(O)c(C)c2)cc1 |  |
| 3.01 µM | COC(=O)C1(C(=O)Nc2ccc(C(=O)/C=C/c3cc(C)c(O)c(C)c3)cc2)CC1 |  |
| 1.09 µM | COC(=O)[C@H](Cc1ccccc1)NC(=O)c1ccc(C(=O)/C=C/c2cc(C)c(O)c(C)c2)cc1 |  |
| 1.08 µM | COC(=O)CNC(=O)c1ccc(C(=O)/C=C/c2cc(C)c(O)c(C)c2)cc1 |  |
| 3.37 µM | Cc1cc(/C=C/C(=O)c2ccc(C(=O)N[C@@H](Cc3ccccc3)C(=O)O)cc2)cc(C)c1O |  |
